Source: ChEMBL document CHEMBL1154374, “Lipophilic 2,5-disubstituted pyrroles from the marine sponge Mycale sp. inhibit mitochondrial respiration and HIF-1 activation” (J Nat Prod, 2009)
Active and inactive are the calls of the source. The calls are words filed in the database; no cut-off is given here.

Key:
[1] = (§1) Inhibition of electron transport protein complex 1 in human T47D cells assessed as decrease in oxygen consumption by mitochondrial respiration assay; format: cell-based
Procedure, shortened: (§2)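 Oxygen consumption of intact T47D cells measured by an adapted isolated-mitochondria respiration method. Compounds tested at 1, 3, 10 and 30 μM. Three independent experiments, mean ± SD. One-way ANOVA with Bonferroni post hoc, p < 0.05.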

[2] = molecular target: T1, Hypoxia inducible factors; HIF-1-alpha, HIF-2-alpha (Homo sapiens, UniProt Q16665+Q99814); experiment: Inhibition of hypoxia-induced HIF1 activation in human T47D cells at 30 uM by pTK-HRE3-luciferase reporter gene assay; format: cell-based
Procedure, shortened: (§3)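 T47D HIF-1 luciferase reporter under hypoxia (1% O2). Compounds supplied as 4 mM isopropanol stocks, final solvent under 0.75%. % inhibition = (1 − treated/induced light output) × 100. Concentration-response, one experiment in triplicate, mean ± SD.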

[3] = molecular target: T1, Hypoxia inducible factors; HIF-1-alpha, HIF-2-alpha; experiment: Inhibition of 1,10-phenanthroline-induced HIF1 activation in human T47D cells at 10 uM by pTK-HRE3-luciferase reporter gene assay; format: cell-based
Procedure, shortened: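 T47D HIF-1 luciferase reporter; activation induced with 1,10-phenanthroline (10 μM). Compounds supplied as 4 mM isopropanol stocks, final solvent under 0.75%. % inhibition = (1 − treated/induced light output) × 100. Concentration-response, one experiment in triplicate, mean ± SD.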

[4] = molecular target: T1, Hypoxia inducible factors; HIF-1-alpha, HIF-2-alpha; experiment: Inhibition of hypoxia-induced HIF1 activation in human T47D cells by pTK-HRE3-luciferase reporter gene assay; format: cell-based; procedure, shortened: as §3
T47D [5] = experiment: Inhibition of electron transport protein complex 4 in human T47D cells assessed as decrease in oxygen consumption at 10 uM in presence of succinate by mitochondrial respiration assay; format: cell-based
Procedure, shortened: (§4)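 Digitonin-permeabilized T47D cells, O2 consumption. Malate/pyruvate starts complex I respiration. Rotenone, then succinate (complex II substrate), then antimycin A, then TMPD/ascorbate (complex IV substrates) added sequentially. Rotenone and antimycin A from ethanol stocks, final 1 μM.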

T47D [6] = experiment: as §1; format: cell-based; procedure, shortened: as §2
T47D [7] = experiment: Inhibition of hypoxia-induced increase in VEGF production in human T47D cells at 30 uM after 16 hrs by ELISA; format: functional
Procedure, shortened: (§5)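 T47D cells held at 1% O2 for 16 h with compound at 10 or 30 μM. Secreted VEGF in conditioned medium measured by ELISA and normalized to total cell-lysate protein (micro BCA). One experiment in triplicate, mean ± SD. Compared with one-way ANOVA and Bonferroni post hoc.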

T47D [8] = experiment: Inhibition of electron transport protein complex 1 in human T47D cells assessed as decrease in oxygen consumption at 10 uM by mitochondrial respiration assay; format: cell-based; procedure, shortened: as §4
T47D [9] = experiment: Inhibition of electron transport protein complex 2 in human T47D cells assessed as decrease in oxygen consumption at 10 uM in presence of succinate by mitochondrial respiration assay; format: cell-based; procedure, shortened: as §4
T47D [10] = experiment: Inhibition of electron transport protein complex 3 in human T47D cells assessed as decrease in oxygen consumption at 10 uM in presence of succinate by mitochondrial respiration assay; format: cell-based; procedure, shortened: as §4
T47D [11] = experiment: Inhibition of hypoxia-induced increase in VEGF production in human T47D cells at 10 uM after 16 hrs by ELISA; format: functional, cell-based; procedure, shortened: as §5

| Compound | inhibition [2] | IC50 [4] | further results |
| --- | --- | --- | --- |
| N#CCCCCCCCCCCCCCCCCCCCCc1ccc(C=O)[nH]1 | < 50% |  | IC50 [1]: > 30 µM |
| CCCCCCCCCCCCCCCCc1ccc(C=O)[nH]1 | < 50% |  |  |
| N#CCCCCCCCCCCCCCCCCCCCc1ccc(C=O)[nH]1 | < 50% |  |  |
| N#CCCCCCCCCCCCCCCCCCCc1ccc(C=O)[nH]1 | < 50% |  |  |
| CC(C)CCCCCCCCCCCCCc1ccc(C=O)[nH]1 | < 50% |  |  |
| N#CCCCCCCCCCCCCC/C=C\CCCCCCc1ccc(C=O)[nH]1 | < 50% |  |  |
| N#CCCCCCC/C=C\CCCCCCCCCCCCCCCc1ccc(C=O)[nH]1 [MYCALENITRILE 10] | < 50% |  | IC50 [1]: > 30 µM |
| N#CCCCCCC/C=C\CCCCCCCCCCCCCc1ccc(C=O)[nH]1 | < 50% |  |  |
| N#CCCCCCCCCCCCCCC/C=C\CCCCCCc1ccc(C=O)[nH]1 | < 50% |  |  |
| N#CCCCCCCCCCCCCCCCCCc1ccc(C=O)[nH]1 [MYCALENITRILE 1] |  | 10 µM | inhibition [3]: inactive |
| N#CCCCCCCCCCCCCCCCc1ccc(C=O)[nH]1 [MYCALENITRILE 13] |  | 10 µM | inhibition [3]: inactive |
| CC(C)CCCCCCCCCCCCc1ccc(C=O)[nH]1 |  | 20 µM |  |

Second part, led by results:

| inhibition [2] | IC50 [4] | Compound | further results |
| --- | --- | --- | --- |
|  | 10 µM | N#CCCCCCC/C=C\CCCCCCCCCCCc1ccc(C=O)[nH]1 [MYCALENITRILE 8] | inhibition [3]: inactive |
|  | 7.8 µM | N#CCCCC/C=C\C/C=C\CCCCCCCCCCc1ccc(C=O)[nH]1 [Mycalenitrile-6] | inhibition [3]: inactive; Activity (T47D [5]): inactive; Activity (T47D [6]): Dose-dependent effect; IC50 [1]: < 10 µM; inhibition at 30 µM (T47D [7]): 50%; Activity (T47D [8]): Active; Activity (T47D [9]): inactive; Activity (T47D [10]): inactive |
|  | 20 µM | CC/C=C\C/C=C\C/C=C\CCCCCCCCCCCc1ccc(C=O)[nH]1 [MYCALAZAL 3] |  |
|  | 8.6 µM | N#CCCCC/C=C\C/C=C\CCCCCCCCCCCCc1ccc(C=O)[nH]1 [MYCALENITRILE 7] | inhibition [3]: inactive; inhibition (T47D [11]): inactive; Activity (T47D [5]): inactive; Activity (T47D [6]): Dose-dependent effect; IC50 [1]: < 10 µM; inhibition (T47D [7]): inactive; Activity (T47D [8]): Active; Activity (T47D [9]): inactive; Activity (T47D [10]): inactive |
| < 50% |  | CCCCCC/C=C\CCCCCCCCCc1ccc(C=O)[nH]1 |  |
|  | 20 µM | CC/C=C\C/C=C\C/C=C\CCCCCCCCCc1ccc(C=O)[nH]1 [MYCALAZAL 20] |  |
| < 50% |  | N#CCCCCCCCCCCCCCCCC/C=C\C/C=C\CCc1ccc(C=O)[nH]1 |  |
|  | 20 µM | CCCCCCCCCCCCCCc1ccc(C=O)[nH]1 [MYCALAZAL 14] |  |
|  | 20 µM | CC(C)CCCCC/C=C\CCCCCCc1ccc(C=O)[nH]1 [MYCALAZAL 17] |  |
| < 50% |  | CC/C=C\C/C=C\C/C=C\CCCCCCCc1ccc(C=O)[nH]1 |  |
|  | 10 µM | N#CCCCC/C=C\C/C=C\CCCCCCCCCCCCCCc1ccc(C=O)[nH]1 [MYCALENITRILE 5] | inhibition [3]: inactive |
| < 50% |  | CCCCCCCCCCCCCCCc1ccc(C=O)[nH]1 |  |
|  | 20 µM | CCC/C=C\C/C=C\CCCCCCCCCc1ccc(C=O)[nH]1 [MYCALAZAL 18] |  |
|  | 20 µM | CC(C)CCCCCCCCC/C=C\CCc1ccc(C=O)[nH]1 [MYCALAZAL 16] |  |
